An excerpt weighted towards active compounds, which were near 0.58% of everything screened.
PglD DTNB – blocks C. jejuni PglD acetyltransferase activity; purified PglD enzyme, DTNB colorimetric CoA detection; inhibition, % at 12.5 µM; actives 0.098% (n = 360,000); in the data active means inhibition above about 16%, passing the limit was not always enough; inconclusive means no clear call, values can overlap the other calls
PvdQ acylase – P. aeruginosa PvdQ acylase inhibition | purified PvdQ acylase, fluorescence plate reader | inhibition, % at 10 µM | actives 0.063% (n = 340,000) | AID 488965; in the data active means inhibition above about 30%, passing the limit was not always enough; inconclusive means no clear call, values can overlap the other calls;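 further: 0% = vehicle neutral wells and 100% = reference inhibitor wells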
PDI inh – PDI (human) enzyme inhibition; PDI insulin aggregation turbidity, A650, 90 min; inhibition, % at 10 µM; actives 0.052% (n = 350,000);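 active means mean inhibition across replicates of 30% or more, whatever share of single replicates reach that level; inconclusive means mean inhibition below 30% while every single replicate reaches 30%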
Target sequence (P07237 whole entry, looked up): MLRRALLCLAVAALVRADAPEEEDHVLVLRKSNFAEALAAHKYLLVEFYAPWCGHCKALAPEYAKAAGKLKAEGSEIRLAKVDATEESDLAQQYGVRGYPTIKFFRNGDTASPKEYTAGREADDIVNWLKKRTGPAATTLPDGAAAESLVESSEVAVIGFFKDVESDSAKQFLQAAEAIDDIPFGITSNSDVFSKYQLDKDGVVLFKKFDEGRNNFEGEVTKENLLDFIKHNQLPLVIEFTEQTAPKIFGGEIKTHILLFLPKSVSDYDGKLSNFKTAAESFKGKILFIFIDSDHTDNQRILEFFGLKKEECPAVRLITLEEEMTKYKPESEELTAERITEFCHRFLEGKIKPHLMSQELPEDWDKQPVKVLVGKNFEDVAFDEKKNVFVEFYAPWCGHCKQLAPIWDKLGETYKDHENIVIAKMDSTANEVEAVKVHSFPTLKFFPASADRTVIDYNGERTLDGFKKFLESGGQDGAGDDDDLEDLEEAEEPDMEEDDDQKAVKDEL
Cneo AK release – Cryptococcus neoformans lysis via adenylate kinase release. C. neoformans lysis, adenylate kinase release luminescence, 4 h; normalised: neutral wells 0, clomiphene wells 100. lysis activity, % at 15 µM. actives 0.2% (n = 360,000). AID 651654;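 active means mean lysis activity across replicates of at least 80%, whatever share of replicates individually reach that level; inactive means mean lysis activity below 80%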
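read-out = cell lysis signal | test system = log-phase Cryptococcus neoformans yeast cells | input = cells at 5 × 10^6 per mL | medium = fresh YPD growth medium | signal = luminescent adenylate kinase detection reagent | timing = 4 h at 37 °C static, read 1 h later | dosing = single dose | controls = Clomiphene as positive lysis control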
miR-122 sensor – miR-122 inhibition in Huh7 cells; Huh7 miR-122 Renilla luciferase sensor, 48 h; neutral wells = 0, positive control = 100; actives 0.3% (n = 340,000); activation (reporter increase), % at 12.5 µM;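 active means mean replicate activation score at least 90 and every replicate individually at or above 90; inconclusive means only one of the two criteria met; inactive means neither criterion met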;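 further: higher luciferase means less miR-122 activity so hits act as miR-122 inhibitors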
ERp5 block – inhibitors of human ERp5; Q15084; ERp5 insulin aggregation, absorbance 650 nm, 90 min; inhibition, % at 9.99 µM; actives 0.05% (n = 350,000);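 active means mean replicate inhibition above about 25%, with every replicate also reaching it, limit read from the data, passing the limit was not always enough; inconclusive means only one of those two criteria met; inactive means neither criterion met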
Starred values were filed as active, the others as inactive; ? = inconclusive; nt = no result given; ! = repeats disagree; [ ] = remark or other dose.

SMILES	PglD DTNB	PvdQ acylase	PDI inh	Cneo AK release	miR-122 sensor	ERp5 block
C[C@@H]1CN([C@@H](C)CO)C(=O)c2cccc(NC(=O)Nc3ccccc3)c2O[C@H]1CN(C)Cc1ccc(C(F)(F)F)cc1	-2.6	nt	nt	0.3	114.8*[16.7 µM]	-0.3
O=C(COC(=O)c1cccc(F)c1)Nc1cccc(S(=O)(=O)N2CCOCC2)c1	5.0	nt	-0.1	-1.0	-1.0	0.2
O=C(C[C@H]1C[C@H]2c3cc(NC(=O)NC4CCCCC4)ccc3O[C@H]2[C@@H](CO)O1)NCC(F)(F)F	-1.6	nt	nt	2.3	5.5[16.7 µM]	5.5
CCCCc1ccc(Nc2ncccc2C#N)cc1	-2.4	19.0	-17.8	-1.8	3.7	nt
CCN(CC)c1ccc(N)cc1S(=O)(=O)Nc1ccccc1OC	-1.8	-10.8	2.6	-7.2	27.1	0.6
C[C@H]1CN([C@@H](C)CO)C(=O)Cc2cc(NC(=O)CCN3CCOCC3)ccc2O[C@@H]1CN(C)C(=O)Nc1ccc(F)cc1	-2.6	nt	nt	-10.1	2.0[16.7 µM]	2.1
C[C@@H]1CN([C@@H](C)CO)C(=O)c2cccc(NC(=O)c3ccc(-c4nccs4)cc3)c2O[C@@H]1CN(C)C(=O)Nc1ccc2c(c1)OCO2	4.1	nt	nt	3.4	4.2[16.7 µM]	7.1
Cc1cccc(-c2ccc([C@H]3[C@H]4CN(S(=O)(=O)c5ccccc5C)CCCCN4[C@H]3CO)cc2)c1	-1.1	nt	nt	-0.5	6.0[16.7 µM]	-1.9
COc1ccc(NC(=O)CCC(=O)c2cccs2)cc1S(=O)(=O)Nc1ccc(Cl)cc1	nt	4.1	15.9	nt	321.6*	-3.9
O=C(C[C@H]1CC[C@H]2[C@@H](COC[C@H](O)CN2C(=O)C2CCCC2)O1)NCc1ccncc1	5.4	nt	nt	0.1	2.2[16.7 µM]	-7.6
COc1ccccc1NS(=O)(=O)c1cc(N/C(=N/S(=O)(=O)c2ccccc2)c2ccc(F)cc2)ccc1Cl	6.0	nt	2.1	1.0	117.1*	-5.9
C[C@@H]1CCCCO[C@H](CN(C)C(=O)C2CCCCC2)[C@@H](C)CN([C@@H](C)CO)C(=O)c2cc(NC(=O)c3ccccc3)ccc2O1	-0.9	nt	nt	-0.1	-0.5[16.7 µM]	0.6
O=C(C1CCC1)N1CC2(C1)[C@@H](c1ccccc1)[C@@H](CO)N2CCC(F)(F)F	nt	nt	nt	nt	nt	0.8
CCCNC(=O)C[C@@H]1CC[C@@H]2[C@H](COc3ccc(NC(=O)Cc4cccs4)cc3C(=O)N2C)O1	1.0	nt	nt	-4.2	-26.7[16.7 µM]	nt
Cc1ccc(-c2nnc(Nc3ccc(C(=O)N(C)C)cc3)c3ccccc23)cc1S(=O)(=O)NCC1CCCO1 (configuration not stated)	nt	-11.6	10.5	nt	nt	nt
O=C(C[C@@H]1CC[C@@H]2[C@H](COC[C@H](O)CN2Cc2cccc(C(F)(F)F)c2)O1)NCc1ccccc1	-0.7	nt	nt	96.8*	-1.0[16.7 µM]	-0.1
C[C@@H]1CN([C@H](C)CO)C(=O)c2cc(NS(=O)(=O)c3ccc(Cl)cc3)ccc2O[C@H]1CN(C)S(C)(=O)=O	nt	nt	nt	nt	10.1[16.7 µM]	nt
C[C@@H]1CCCCO[C@H](CN(C)Cc2ccncc2)[C@@H](C)CN([C@@H](C)CO)C(=O)c2cc(NC(=O)Nc3ccccc3)ccc2O1	3.6	nt	nt	81.1*	25.9[16.7 µM]	2.6
COc1ccc(S(=O)(=O)Nc2ccc3c(c2)CC(=O)N([C@H](C)CO)C[C@H](C)[C@H](CN(C)Cc2ccc(C(=O)Nc4ccccc4N)cc2)O3)cc1	nt	nt	nt	nt	211.9*[16.7 µM]	-1.8
O=C(CCC1CCCCC1)NCCN1C2=NC[C@H](Cc3ccc(O)cc3)N2C[C@H]1Cc1ccc(O)cc1	3.7	-15.8	33.6*	-0.3	-5.1	-0.4
C[C@@H]1CN([C@@H](C)CO)C(=O)c2cccc(NC(=O)c3cnccn3)c2O[C@H]1CN(C)Cc1ccc(C(F)(F)F)cc1	3.3	nt	nt	61.4	152.2*[16.7 µM]	-0.4
COc1ccc(OC)c(N(CC(=O)N2CCC(C)CC2)S(=O)(=O)c2ccc(OC)c(OC)c2)c1	2.6	4.7	2.0	-0.2	37.3	nt
C[C@H]1CN([C@@H](C)CO)C(=O)c2cc(NS(=O)(=O)c3cccs3)ccc2O[C@H]1CN(C)C(=O)Nc1ccc2c(c1)OCO2	6.8	nt	nt	-1.3	2.1[16.7 µM]	2.9
CC(C)NC(=O)Nc1ccc2c(c1)CC(=O)N([C@H](C)CO)C[C@@H](C)[C@H](CN(C)Cc1ccc3c(c1)OCO3)O2	1.1	nt	nt	100.4*	33.4[16.7 µM]	-0.2
COc1ccc(S(=O)(=O)N[C@H]2C=C[C@H](CC(=O)N3CCC(Cc4ccccc4)CC3)O[C@@H]2CO)cc1	2.7	nt	nt	89.3*	nt	-9.0
SMILES	PglD DTNB	PvdQ acylase	PDI inh	Cneo AK release	miR-122 sensor	ERp5 block
C[C@H](CO)N1C[C@H](C)[C@@H](CN(C)S(=O)(=O)c2cn(C)cn2)Oc2c(NC(=O)Nc3ccccc3)cccc2C1=O	-2.4	nt	nt	96.7*	34.4[16.7 µM]	-0.5
C[C@H](CO)N1C[C@H](C)[C@H](CN(C)S(=O)(=O)c2ccc(Cl)cc2)Oc2ccc(NC(=O)Nc3ccc(C(F)(F)F)cc3)cc2CC1=O	nt	nt	nt	nt	94.1*[16.7 µM]	5.6
C[C@H]1CN([C@@H](C)CO)C(=O)c2cccc(NC(=O)NC3CCCCC3)c2O[C@@H]1CN(C)Cc1ccc(C(F)(F)F)cc1	1.2	nt	nt	-1.6	121.0*[16.7 µM]	-2.4
O=C(C[C@H]1CC[C@H]2[C@@H](COC[C@@H](O)CN2S(=O)(=O)c2ccc(Oc3ccccc3)cc2)O1)Nc1ccccc1	2.1	nt	nt	12.6	-3.0[16.7 µM]	-9.9
C[C@H](CO)N1C[C@H](C)[C@H](CN(C)C(=O)NC2CCCC2)OCc2cn(nn2)CCCC1=O	-0.6	nt	nt	-19.9	0.8[16.7 µM]	8.1
Cc1ccc(CNS(=O)(=O)c2ccc3c(c2)CCN3C(=O)C2CCC2)cc1	7.8	-14.5	-1.6	0.5	-0.6	-5.3
COc1ccc(S(=O)(=O)Nc2cccc3c2O[C@H](CN(C)Cc2ccc(Cl)c(Cl)c2)[C@@H](C)CN([C@H](C)CO)C3=O)cc1	-7.9	-11.4	1.6	0.8	97.7*!	1.0
CCC(=O)Nc1ccc2c(c1)OC[C@@H](C)N(Cc1ccccn1)C[C@@H](C)[C@H](OC)CN(C)C2=O	17.6*	nt	nt	0.9	nt	nt
O=C(C[C@H]1C[C@@H]2c3cc(NC(=O)NC4CCCCC4)ccc3O[C@@H]2[C@@H](CO)O1)NCc1ccccc1	1.7	nt	nt	0.3	-3.2[16.7 µM]	1.8
COc1ccc(NS(=O)(=O)c2cc(C(=O)OC(C)C(=O)N3CCOCC3)ccc2Cl)cc1 (configuration not stated)	nt	-6.0	3.6	nt	nt	-0.6
CCN(CC)c1ccc(N)cc1S(=O)(=O)Nc1ccc(OC)cc1	1.6	-12.5	5.9	-0.7	107.5*	1.7
CCCC#Cc1ccc2c(c1)O[C@H](CN(C)C(=O)c1ccccn1)[C@@H](C)CN([C@H](C)CO)S2(=O)=O	3.1	nt	nt	0.0	128.0*[16.7 µM]	-7.3
Cc1ccc(S(=O)(=O)N[C@@H]2CC[C@H](CCNC(=O)C3CCCC3)O[C@@H]2CO)cc1	2.3	nt	nt	85.8*	1.5[16.7 µM]	0.8
Cc1ccc(S(=O)(=O)Nc2ccc3c(c2)C(=O)N([C@H](C)CO)C[C@H](C)[C@H](CN(C)C(=O)Nc2c(C)noc2C)OCCCC[C@@H](C)O3)cc1	2.3	nt	nt	4.0	-3.5[16.7 µM]	-0.9
O=C(Nc1nc2c(s1)CCc1ccccc1-2)c1ccco1	-2.4	-7.6	-0.3	-5.9	98.2*	nt
COc1ccc(S(=O)(=O)N2CCCCN3[C@@H](CO)[C@H](c4ccc(C#CC5CC5)cc4)[C@@H]3C2)cc1	-3.7	nt	nt	-0.7	-28.5[16.7 µM]	-1.6
O=C(C[C@H]1CC[C@@H]2[C@H](COC[C@@H](O)CN2C(=O)c2cnccn2)O1)NCc1ccc(Oc2ccccc2)cc1	-1.5	nt	nt	105.2*	-3.5[16.7 µM]	-1.8

Compound activity deposited in PubChem BioAssay by Broad Institute.
